# Screens (PubChem)
# Compounds with a hit are over-represented: about 4.6% of the library has one in this group of screens.
# GPR7 antagonist = GPR7 receptor antagonists, primary screen, cell-based, fluorescence, single concentration; Neuropeptides B/W receptor type 1 (Homo sapiens), P48145; GPR7-expressing cells, fluorescence antagonist assay; hit rate 1.1% among 290,000; inhibition, % at 4.4 µM; AID 1861, 2009; in the data active = inhibition above about 16%, passing the limit was not always enough;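 also: cells stimulated with the agonist NPW; 0% = agonist with vehicle and 100% = vehicle without agonist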
# OX1R antag-1 = OX1R (HCRTR1) antagonists, primary screen, fluorescence, CHO/OX1R cells, Fluo-8 calcium, orexin A; Orexin/Hypocretin receptor type 1 (Homo sapiens), O43613; Fluo-8 calcium fluorescence; inhibition, % at 5 µM; hit rate 0.43% among 330,000; AID 434989, 2010;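 active = inhibition above its plate's threshold, mean inhibition of all tested compounds on the plate plus 3 SD, cut at about 37% in these data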;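 also: 0% = orexin A challenge wells and 100% = SB-334867-A antagonist wells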
# Target sequence (O43613 whole entry, looked up): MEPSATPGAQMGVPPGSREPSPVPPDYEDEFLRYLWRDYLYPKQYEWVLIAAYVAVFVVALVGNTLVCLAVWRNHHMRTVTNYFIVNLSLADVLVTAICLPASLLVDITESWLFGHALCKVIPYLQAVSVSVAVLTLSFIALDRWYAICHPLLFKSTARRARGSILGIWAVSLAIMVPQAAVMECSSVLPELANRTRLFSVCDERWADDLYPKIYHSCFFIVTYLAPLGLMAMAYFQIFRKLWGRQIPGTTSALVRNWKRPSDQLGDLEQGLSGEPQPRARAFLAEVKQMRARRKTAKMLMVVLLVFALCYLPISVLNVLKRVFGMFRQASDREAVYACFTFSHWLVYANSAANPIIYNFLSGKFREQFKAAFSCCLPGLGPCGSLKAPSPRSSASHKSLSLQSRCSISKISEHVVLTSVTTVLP
# TAAR1 agonist = human TAAR1 agonists, primary screen, Fluo-8 calcium fluorescence, CHO RD-HGA16 cells | Trace amine-associated receptor 1 (Homo sapiens), Q96RJ0 | vehicle wells 0%, saturating PEA agonist 100% | activation, % at 3 µM | hit rate 0.99% among 360,000;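 active = activation above the mean activation of all test compounds in the run plus 3 SD, cut at about 38% in these data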
#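 System: CHO-derived RD-HGA16 cells with stable Gα16 and human TAAR1 / Times: 17-24 h plating, Fluo-8 75 min 37 °C, 30 min RT / Technique: calcium-sensitive Fluo-8 signal, excitation 470-495, emission 515-575 nm / Measure: % activation relative to PEA EC100 response / Benchmarks: DMSO and PEA EC100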
# CHO parental Ca = ATP-evoked calcium signal inhibitors, parental CHO, primary screen, counter-screen for OX1R antagonist project, cell-based, fluorescence, Fluo-8 calcium dye; parental CHO-K1, ATP-induced calcium, Fluo-8 fluorescence; inhibition, % at 5.6 µM; hit rate 0.63% among 330,000;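 active = inhibition above that plate's mean sample inhibition plus 3 SD, cut at about 26% in these data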;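 also: 0% = ATP-challenged DMSO wells and 100% = DMSO wells without ATP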
#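 Material: Parental CHO cells | Reagent: ATP | Compound dosing: Single nominal dose of 5.6 µM per compound | Detection: Intracellular calcium via Fluo-8 no-wash fluorescent dye | Read-out: % inhibition of ATP-induced calcium mobilization | Benchmarks: Low control ATP plus DMSO, high control DMSO only | Replicates: Singlicate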
# TAAR1 antagonist = human TAAR1 antagonists, primary screen, Fluo-8 calcium fluorescence, CHO RD-HGA16 cells | antagonist | inhibition, % at 3 µM | hit rate 1.5% among 360,000 | AID 624466, 2012;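 active = inhibition above a per-plate cutoff, the mean inhibition of test compounds on that plate plus 3 SD, cut at about 49% in these data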;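 also: 0% = DMSO plus EC80 beta-PEA response and 100% = DMSO alone without agonist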
#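 System: CHO RD-HGA16 cells bearing hTAAR1. Reagent: EC80 β-phenethylamine stimulus. Schedule: seeding 17-24 h prior, 75-min 37 °C, 30-min RT dye loading. Signal: Fluo-8 intracellular calcium dye fluorescence, real-time kinetic reads. Read-out: % inhibition from peak post-agonist over basal fluorescence ratio. Benchmarks: vehicle wells and EC80 agonist wells. Replicates: n of 1.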
# OX1R antag-2 = antagonists of human orexin 1 receptor (OX1R); Orexin/Hypocretin receptor type 1 (Homo sapiens), O43613; OX1R-expressing cells, FRET antagonist read-out; inhibition, % at 6.6 µM; hit rate 1.8% among 330,000; in the data active = inhibition mostly above about 38%, no sharp cut-off; inactive = mostly below about 40%;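 also: 0% = agonist challenge alone and 100% = reference antagonist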
# OX1R Fluo8 conf = OX1R (HCRTR1) antagonists, confirmation, fluorescence, CHO/OX1R cells, Fluo-8 calcium, orexin A | shares compounds with OX1R antag-1 | orexin A calcium Fluo-8 fluorescence | inhibition, % at 5 µM | hit rate 38% among 1,100; in the data active = inhibition above about 29%;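 also: 0% = agonist challenge alone and 100% = reference antagonist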
# CHO Ca triplic = ATP-evoked calcium inhibition in parental CHO, counter-screen for OX1R antagonist project, cell-based, fluorescence, CHO-K1, triplicate; shares compounds with OX1R antag-1; ATP-induced calcium, Fluo-8 fluorescence; inhibition, % at 5.6 µM; hit rate 9.3% among 1,100; AID 492965, 2010;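 active = inhibition above a per-plate limit, the mean inhibition of that plate's test compounds plus 3 SD, cut at about 25% in these data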;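 also: 0% = ATP challenge with DMSO and 100% = DMSO without ATP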
# OX1R HTRF conf = OX1R (HCRTR1) antagonists, confirmation, cell-based, HTRF. shares compounds with OX1R antag-2. inhibition, % at 6.6 µM. OX1R-expressing cells, HTRF antagonist assay. hit rate 49% among 1,800. AID 492964, 2010; in the data active = inhibition above about 55%;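 also: CHO cells expressing OX1R stimulated with orexin A at about EC80; 0% = agonist challenge alone and 100% = reference antagonist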
# CHO-K1 HTRF cnt = signal inhibition in parental CHO-K1 cells, counter-screen for OX1R antagonist project, cell-based, HTRF. shares compounds with OX1R antag-2. HTRF counterscreen. inhibition, % at 6.6 µM. hit rate 48% among 1,800; in the data active = inhibition above about 17%;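 also: 0% = agonist challenge with vehicle and 100% = vehicle alone without agonist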
# * marks the source's active call; other numbers are inactive results; . = no result given.
SMILES,GPR7 antagonist,OX1R antag-1,TAAR1 agonist,CHO parental Ca,TAAR1 antagonist,OX1R antag-2,OX1R Fluo8 conf,CHO Ca triplic,OX1R HTRF conf,CHO-K1 HTRF cnt
COc1ccc(CCN2C(=O)CC(Nc3ccc(N4CCOCC4)cc3)C2=O)cc1OC (configuration not stated),-1,-14,16,-16,-5,44,.,.,.,.
CCSc1nnc([C@H](Cc2ccccc2)NC(=O)OC(C)(C)C)o1,-10,-31,5,-19,6,14,.,.,.,.
CSc1nc2ccc3nc(NC(=O)c4ccccc4)sc3c2s1,-7,46*,2,-15,-12,84*,79*,-13,95*,11
CCN(CC)c1ccc(/C=N/NC(=O)c2ccc(Br)o2)cc1,-8,31,0,-11,26,91*,55*,4,90*,8
Cc1ccc(-c2c(C#N)c(N)n(-c3ccccc3C)c(=O)c2C#N)cc1,.,.,8,.,3,.,.,.,.,.
CCCc1nc(SCC(=O)Nc2nnc(CC)s2)c2c(=O)n(C)c(=O)n(C)c2n1,-4,-17,1,-11,-15,4,.,.,.,.
Clc1ccc(CONc2ncnc3nonc23)c(Cl)c1,-9,-1,17,11,23,18,.,.,.,.
O=C(Nc1cccc(Cl)c1)c1ccc(F)c(S(=O)(=O)NCc2cccs2)c1,8,63*,18,-17,10,85*,31*,-5,78*,1
CCn1c(-c2c[nH]c3ccccc23)n[nH]c1=S,-3,-4,14,-3,-7,-4,.,.,.,.
Cc1c(C)c2c(OCC(=O)NCc3ccco3)cc3c(c2oc1=O)CCC(C)(C)O3,1,-38,0,-18,-21,18,.,.,.,.
COc1ccc(NC(=O)CN(C)S(=O)(=O)c2ccc3[nH]c(=O)oc3c2)cc1,-15,38,2,-28,4,56*,15,-3,36,7
COC(=O)C1=C(C)N(CCCC(=O)O)C(=O)NC1c1ccc([N+](=O)[O-])cc1 (configuration not stated),.,-6,9,-20,-8,19,.,.,.,.
COc1ccccc1COCC(O)CNCCc1ccc(C(F)(F)F)cc1 (configuration not stated),19,-16,13,-11,-14,-7,.,.,.,.
O=C(CNC(=O)c1ccccc1)N=Nc1c(O)[nH]c2ccc(Br)cc12,0,-18,-3,-3,2,21,.,.,.,.
CC1CC(C)CN(C(=O)CNC(=O)c2sc3ccccc3c2Cl)C1 (configuration not stated),.,55*,0,-26,-3,70*,27,-11,83*,8
CC(=O)Cc1nsc(NC(=O)c2ccc(-c3ccccc3Cl)o2)n1,-2,61*,6,-26,6,80*,3,8,40,7
N#CCC(=O)Nc1ccc(C(=O)Nc2ccc3c(c2)OCO3)cc1,.,67*,7,-12,-3,67*,16,3,31,4
NC(=O)c1ccc(Nc2nc(C(N)COCc3ccccc3)cs2)cc1 (configuration not stated),.,.,2,.,0,.,.,.,.,.
CSc1cccc(N2CC(C(=O)NCCN3C(=O)S/C(=C\c4cccnc4)C3=O)CC2=O)c1 (configuration not stated),.,33,0,-10,1,145*,67*,-6,112*,33*
O=C(c1ccccc1)c1coc2c1C(=O)c1ccccc1C2=O,-9,-20,2,-13,-27,43,.,.,.,.
Cc1ccc(NC(=O)c2cccc(S(=O)(=O)N3CCc4ccccc4C3)c2)nc1,.,32,2,-20,19,39*,-6,-12,36,4
Cc1cc(NC(=O)CSc2nc3ccccc3[nH]2)n(-c2ccccc2)n1,-6,61*,2,-35,-39,60*,27,-18,62*,-9
N#C/C(=N\Nc1cccc([N+](=O)[O-])c1)C(=O)c1ccc(Br)cc1,-9,42*,3,26,33,94*,21,50*,39,19*
Cc1cccc(NC(=O)c2ccc(F)c(S(=O)(=O)NCc3ccco3)c2)c1,6,58*,-1,-21,-25,86*,44*,-15,75*,3
COc1cccc(C(=O)NCC2CCCN2S(=O)(=O)c2ccccc2)c1 (configuration not stated),.,40,5,-30,0,49*,13,-18,63*,-6
SMILES,GPR7 antagonist,OX1R antag-1,TAAR1 agonist,CHO parental Ca,TAAR1 antagonist,OX1R antag-2,OX1R Fluo8 conf,CHO Ca triplic,OX1R HTRF conf,CHO-K1 HTRF cnt
COc1cc(NC(=O)CSCc2cnn(-c3ccccc3)c2-n2cccc2)cc(OC)c1,-19,50*,7,-25,32,78*,28,-17,89*,8
COc1ccc(-n2c(=S)[nH]c3cc(C(=O)Nc4ccc(C)c(F)c4)ccc3c2=O)c(OC)c1,13,21,5,15,13,44,16,15,.,.
CCOC(=O)c1[nH]c(C)c(CN(CCc2ccccc2)S(C)(=O)=O)c1C,-2,-13,0,-16,-4,16,.,.,.,.
S=C(NCCCc1cnc[nH]1)NCCCN(Cc1ccccc1)c1ccc(Br)cn1,.,.,22,.,30,.,.,.,.,.
CC(C)c1ccc(CN(C)C(=O)c2ccc(S(=O)(=O)NCc3ccco3)cc2)cc1,.,44*,14,-9,33,42*,25,25*,42,-4
Cc1ccc(S(=O)(=O)N2CCCC2C(=O)Nc2nc3c(s2)CCCC3)cc1 (configuration not stated),-16,44*,3,-18,5,78*,31*,-14,93*,1
